{
  "source": "ChEMBL document CHEMBL1136815",
  "about": "“Synthesis and in vitro evaluation of novel small molecule inhibitors of bacterial arylamine N-acetyltransferases (NATs)” (Bioorg Med Chem Lett, 2003)",
  "data": [
    {"assay": "Inhibition constant of Mycobacterium smegmatis N-Acetyltransferase (MSNAT) -catalyzed acetylation with respect to isoniazid.; call rule not given here", "set-up": "species or system Mycolicibacterium smegmatis", "units": {"Ki": "µM"}, "values": [
      {"smiles": "O=C1NC(=O)/C(=C2\\CN(Cc3ccc4ccccc4c3)S(=O)(=O)c3ccccc32)S1", "Ki": 70}
    ]},
    {"assay": "In vitro inhibition of recombinant Mycobacterium smegmatis Arylamine N-Acetyltransferase (MSNAT) -catalyzed acetylation of isoniazid (INH); not active", "set-up": "species or system Mycolicibacterium smegmatis", "how_it_was_run": "(§1)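 Pure recombinant M. smegmatis NAT acetylating isoniazid with acetyl CoA as donor. Acetyl CoA hydrolysis rate followed with 5,5'-dithio-bis(2-nitrobenzoic acid), reading the thio-2-nitrobenzoic acid product spectrophotometrically at 412 nm. Half-maximal inhibitory concentration (IC50) taken from this rate.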", "values": [
      {"smiles": "O=C1CSC(=O)N1", "note": "[THIAZOLIDINEDIONE]", "IC50": "Not Active"},
      {"smiles": "O=C1CN(Cc2ccc3ccccc3c2)S(=O)(=O)c2ccccc21", "IC50": "Not Active"}
    ]},
    {"assay": "In vitro inhibition of recombinant Mycobacterium smegmatis Arylamine N-Acetyltransferase (MSNAT) -catalyzed acetylation of isoniazid (INH)", "set-up": "species or system Mycolicibacterium smegmatis", "how_it_was_run": "as §1", "units": {"IC50": "µM", "Ki": "µM"}, "values": [
      {"smiles": "O=C1NC(=O)/C(=C2\\CN(CC3CCCCC3)S(=O)(=O)c3ccccc32)S1", "IC50": 205},
      {"smiles": "CCCCCCCCCCN1C/C(=C2/SC(=O)NC2=O)c2ccccc2S1(=O)=O", "IC50": 22, "Ki": 14.7},
      {"smiles": "O=C1NC(=O)/C(=C2\\CN(Cc3ccccc3)S(=O)(=O)c3ccccc32)S1", "IC50": "> 100"},
      {"smiles": "CCCCCCCCN1C/C(=C2/SC(=O)NC2=O)c2ccccc2S1(=O)=O", "IC50": 61, "Ki": 43},
      {"smiles": "O=C1NC(=O)/C(=C2\\CN(Cc3ccc(-c4ccccc4)cc3)S(=O)(=O)c3ccccc32)S1", "IC50": 20, "Ki": 14.4},
      {"smiles": "O=C1NC(=O)/C(=C2\\CN(CC3CC3)S(=O)(=O)c3ccccc32)S1", "IC50": "> 100"},
      {"smiles": "C=C(C)CCN1C/C(=C2/SC(=O)NC2=O)c2ccccc2S1(=O)=O", "IC50": "> 100"},
      {"smiles": "O=C1NC(=O)/C(=C2\\CN(Cc3ccccn3)S(=O)(=O)c3ccccc32)S1", "IC50": "> 100"},
      {"smiles": "O=C1NC(=O)/C(=C2\\CN(Cc3ccc(/C=C/c4ccccc4)cc3)S(=O)(=O)c3ccccc32)S1", "IC50": 29, "Ki": 14},
      {"smiles": "CN1C/C(=C2/SC(=O)NC2=O)c2ccccc2S1(=O)=O", "IC50": "> 100"},
      {"smiles": "O=C1NC(=O)/C(=C2\\CN(Cc3ccc(Cl)s3)S(=O)(=O)c3ccccc32)S1", "IC50": 33, "Ki": 26.7},
      {"smiles": "CCC(CC)CN1C/C(=C2/SC(=O)NC2=O)c2ccccc2S1(=O)=O", "IC50": 92},
      {"smiles": "O=C1NC(=O)/C(=C2\\CN(CCC3CCCCC3)S(=O)(=O)c3ccccc32)S1", "IC50": 82},
      {"smiles": "O=C1NC(=O)/C(=C2\\CN(Cc3ccc(Br)cc3)S(=O)(=O)c3ccccc32)S1", "IC50": 65},
      {"smiles": "O=C1NC(=O)/C(=C2\\CN(CCOc3ccccc3)S(=O)(=O)c3ccccc32)S1", "IC50": "> 100"},
      {"smiles": "O=C1NC(=O)/C(=C2\\CNS(=O)(=O)c3ccccc32)S1", "IC50": "> 100"}
    ]},
    {"assay": "In vitro inhibition of recombinant Mycobacterium smegmatis N-Acetyltransferase (MSNAT) -catalyzed acetylation of isoniazid (INH).", "set-up": "species or system Mycolicibacterium smegmatis", "how_it_was_run": "as §1", "units": {"IC50": "µM"}, "values": [
      {"smiles": "O=C1NC(=O)/C(=C2\\CN(Cc3ccc4ccccc4c3)S(=O)(=O)c3ccccc32)S1", "IC50": 78}
    ]}
  ]
}
